According to ChEMBL document CHEMBL5724801, “EUbOPEN Chemogenomics Library - Multiplex” (2024):
Where “and” joins values, the source holds several entries; their conditions need not be identical. Equal entries are not always repeated.

Test system: HEK-293T
Assay: Multiplex assay against HEK293T
Assay type: toxicity, cell-based
Details: human
How it was run: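 Cells were classed with CellPathfinder machine-learning gating, first as Hoechst high-intensity objects or normal cells, then (normal cells) as healthy, pyknosed or fragmented nuclei, and finally (pyknosed cells) as mitotic or apoptotic. Staining of live cells at seeding used Hoechst33342, BioTracker Green Microtubule Cytoskeleton Dye, MitoTracker Red and Annexin V Alexa Fluor 680, with imaging on a CQ1 microscope at 37°C and 5% CO2 after compound addition. Tubulin, mitochondrial-mass and membrane-permeability phenotypes are per cents of healthy-nucleus cells.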

[1] = 12 h, 1 µM, compound concentration 1 uM
[2] = 12 h, 10 µM, compound concentration 10 uM
[3] = 24 h, 1 µM, compound concentration 1 uM
[4] = 24 h, 10 µM, compound concentration 10 uM
[5] = 48 h, 1 µM, compound concentration 1 uM
[6] = 48 h, 10 µM, compound concentration 10 uM

CC(C)CNc1nc(N2CCN(CC3CCCOC3)CC2)ncc1C(=O)NCc1ccccc1 (configuration not stated)
Population Apoptotic (%) [1]: 11.7% and 11.21%
Population Fragmented Nuclei (%) [1]: 1.89% and 4.9%
Population Hoechst High Intensity Objects (%) [1]: 0.31% and 0%
Population Membrane Permeable-Phenotype (%) [1]: 0%
Population Mitotic Cells (%) [1]: 88.3% and 88.79%
Population Normal (%) [1]: 99.69% and 100%
Population Pyknosed Nuclei (%) [1]: 53.94% and 81.12%
Population Tubulin-Different-Phenotype (%) [1]: 13.57% and 25%
Total Cell Count [1]: 318 and 143
Population Apoptotic (%) [2]: 30.6% and 27.73%
Population Fragmented Nuclei (%) [2]: 4.29% and 5.11%
Population Hoechst High Intensity Objects (%) [2]: 1.06% and 0%
Population Membrane Permeable-Phenotype (%) [2]: 0%
Population Mitochondria Different-Phenotype (%) [2]: 23.53% and 63.64%
Population Mitotic Cells (%) [2]: 69.4% and 72.27%
Population Normal (%) [2]: 98.94% and 100%
Population Pyknosed Nuclei (%) [2]: 65.36% and 86.86%
Population Tubulin-Different-Phenotype (%) [2]: 85.88% and 81.82%
Total Cell Count [2]: 283 and 137
Population Apoptotic (%) [3]: 21.51% and 22.81%
Population Fragmented Nuclei (%) [3]: 1.41% and 5.26%
Population Hoechst High Intensity Objects (%) [3]: 0.2% and 0%
Population Membrane Permeable-Phenotype (%) [3]: 1.89% and 0%
Population Mitochondria Different-Phenotype (%) [3]: 30.6% and 36.67%
Population Mitotic Cells (%) [3]: 78.49% and 77.19%
Population Normal (%) [3]: 99.8% and 100%
Population Pyknosed Nuclei (%) [3]: 34.68% and 75%
Population Tubulin-Different-Phenotype (%) [3]: 28.71% and 13.33%
Population Apoptotic (%) [4]: 59.41% and 71.68%
Population Fragmented Nuclei (%) [4]: 4.91% and 5.67%
Population Hoechst High Intensity Objects (%) [4]: 0.61% and 0%
Population Membrane Permeable-Phenotype (%) [4]: 0%
Population Mitochondria Different-Phenotype (%) [4]: 72.86% and 75%
Population Mitotic Cells (%) [4]: 40.59% and 28.32%
Population Normal (%) [4]: 99.39% and 100%
Population Pyknosed Nuclei (%) [4]: 52.15% and 80.14%
Population Tubulin-Different-Phenotype (%) [4]: 90.71% and 75%
Total Cell Count [4]: 328 and 141
Population Apoptotic (%) [5]: 7.95% and 20.65%
Population Fragmented Nuclei (%) [5]: 1.03% and 6.84%
Population Healthy Nuclei (%) [5]: 83.45% and 44.74%
Population Hoechst High Intensity Objects (%) [5]: 0%
Population Membrane Permeable-Phenotype (%) [5]: 2.71% and 1.18%
Population Mitochondria Different-Phenotype (%) [5]: 49.88% and 61.18%
Population Mitotic Cells (%) [5]: 92.05% and 79.35%
Population Normal (%) [5]: 100%
Population Apoptotic (%) [6]: 64.8% and 78.16%
Population Fragmented Nuclei (%) [6]: 2.93% and 2.01%
Population Healthy Nuclei (%) [6]: 60.41% and 39.6%
Population Hoechst High Intensity Objects (%) [6]: 0.87% and 1.32%
Population Membrane Permeable-Phenotype (%) [6]: 0.97% and 3.39%
Population Mitochondria Different-Phenotype (%) [6]: 96.6% and 88.14%
Population Mitotic Cells (%) [6]: 35.2% and 21.84%
Population Normal (%) [6]: 99.13% and 98.68%
Population Pyknosed Nuclei (%) [6]: 36.66% and 58.39%
Population Tubulin-Different-Phenotype (%) [6]: 73.3% and 91.53%
Total Cell Count [6]: 344 and 151
